This data set relates to MS2 coat protein. Kind of data set: apparent Kd, MS2 coat protein; higher = weaker binding; RNA-MaP array; FMN 200 µM where present. The method, boiled down:
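Designs on Illumina sequencing-chip clusters, transcribed by stalled E. coli RNA polymerase, were exposed to SNAP-549-labelled MS2 coat protein in doubling steps from 0.7 or 1.5 nM up to 3 µM, without and then with constant ligand. The buffer held 100 mM Tris-HCl pH 7.5, 80 mM KCl, 4 mM MgCl2, BSA, DTT, yeast tRNA and Tween-20. Apparent Kd values are medians of filtered per-cluster binding-curve fits to green signal normalised to red-channel RNA signal and control-cluster median Fmax.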

[1] abbreviates: designed as: OFF switch for flavin mononucleotide, no ligand.
The mark [2] stands for this setting: ligand present: flavin mononucleotide, designed as: OFF switch for flavin mononucleotide.
Setting [3] is: designed as: ON switch for flavin mononucleotide, no ligand.
Setting [4] is: ligand present: flavin mononucleotide, designed as: ON switch for flavin mononucleotide.

Here are results for 48 sequences from the EternaBench riboswitch data.

As for “CUACUGUGAGGAUAUGGUGAGUAGUGCCUGAGCGCUGCUCACCAGAAGGCACAUGAGGAUCACCCAUGUAUGAC”, the apparent Kd (usually a dissociation constant that holds for the conditions of the assay) worked out at 53.9 nM under setting [1] and 220 nM under setting [2].
As for “UGCGCUGAGGGAGGAUAUGACAUGAGGAUCACCCAUGUGAUAGGUUUCUUGUCAGAAGGCCCGCGUGUACCGAAUUAGGUUCGC”, the “apparent Kd” value is, setting by setting: under setting [1], 55.6 nM; under setting [2], 404 nM.
As to “ACCAAUGCAGGAUAUACAUGAGGAUCACCCAUGUAUAACCUACAUAGAUGAUCAUCAUGUAGAAGGGCAAUGGA”, the “apparent Kd” value runs as follows: under setting [1], 13.1 nM; under setting [2], 12.1 nM.
With “GUCAGCUCGUGAGGAUAUACAUGUGCUGGAUACAGCACUAAUUAAUUCACAUGAGGAUCACCCAUGUAGAAGGCACGAGCUGAU”, the “apparent Kd” value is 16.1 nM under setting [1] and 18.8 nM under setting [2].
Turning to “CAGUACUGAGGAUAUACAUGAGGAUCACCCAUGUAUCCAAGCUAGGAAACUAGCAAAUGUAGAAGGCAGUACUG”, the “apparent Kd” value runs as follows: under setting [1], 34.1 nM; under setting [2], 519 nM.
On the same counts, the results for “AAGAAACAUGAGGAUCACCCAUGUGAGGAUAUGCAAGAAAGAAAGAAAGAAAGAAGAAGCAGAAGGCACAAAGG” are 25.8 nM and 49.7 nM.
Consider “CAUUCUUUUCCGGAGGAUAUGCUACCCUUUACAUGAGGAUCACCCAUGUUACCCUCUUCUUGUCAGUAGAAGGCCGUUUCUUAAC”, for which the “apparent Kd” value is, setting by setting: under setting [3], 27.4 nM; under setting [4], 25.1 nM.
For the sequence “CGUAGGAUGCAGAAGGCAUGAACAUGAGGAUCACCCAUGUCAAAAUACAUGAGGAUAUGCAUCCUACGAAAAGUGCGAAAGCAC”, the “apparent Kd” value under setting [3] was found to be 4.62 nM and the “apparent Kd” value under setting [4] is 4.3 nM.
Take “GCCAUCGUAUGAGGAUAUGGCACCGAAACGGUGCCAGAAGGCAUGUCAAUUGACAUGAGGAUCACCCAUGUAUUAUCGAUGGCA”: the “apparent Kd” value came out at 857 nM under setting [3] and 89 nM under setting [4].
Consider “AAGAUCGGAGGAUAUGAAAGGCGUUACAUGAGGAUCACCCAUGUCGGUUUCAUGUUCGUCUCAGAAGGCCGACUCC”, for which the “apparent Kd” value by setting is: under setting [1], 84.7 nM; under setting [2], 311 nM.
With “GGAUGAUAGACAGGAUAUUGAUUGUAAUUAUGUCAAGAAGGGUCUUUGAUUUAAACGACCAGUUACAUGAGGAUCACCCAUGUU”, the “apparent Kd” value is 30.7 nM under setting [3] and 21 nM under setting [4].
Turning to “UUGCCUCAGAACAUGAGGAUCACCCAUGUGCUGCGGGCAACGUAGGAUAUGAUGGUAUGAUACCAUCAGAAGGAUGAUGGUACC”, the “apparent Kd” value came to 5.96 nM under setting [3] and 5.33 nM under setting [4].
Turning to “AAAAAGUGAGGAUAUGGAAAAAAAAAAAAAAAAAAAAAAAACCAGAAGGCACAUGAGGAUCACCCAUGUAAAAA”, the “apparent Kd” value is, setting by setting: under setting [1], 39.6 nM; under setting [2], 39.4 nM.
For “ACAUGAGGAUCACCCAUGUAGAAUGAAGAAGGUAGAUACUUGAGACUCACCCAUGUACAUAGGACUAAGGAUAUUCUAAUAAUU”, the “apparent Kd” value turned out to be 14.1 nM under setting [3] and 10.7 nM under setting [4].
On to “AUGGUUCACUCAGGAUAUGUAUCACCUCGUUACCAACAUGAGGAUCACCCAUGUCCGUGGCUCGGACAGAAGGGAGAAGAACCG”, for which the “apparent Kd” value worked out at 581 nM under setting [3] and 232 nM under setting [4].
Turning to “UGUGUGUGGCAGGAUAUGCCGGUCGUAGGACGGGUAGAAGGGUCUACAUGAGGAUCACCCAUGUGGCCGGUUGG”, the “apparent Kd” value reads like this: under setting [1], 19.2 nM; under setting [2], 18.5 nM.
Regarding “GGCUGCGUUGUGAAGGAUAUCCGCGUCUGGACAUGAGGAUCACCCAUGUAUGCUUGGAUCGUGCCGGAGAAGGUCACGAAUGAUU”, the “apparent Kd” value runs as follows: under setting [3], 34.5 nM; under setting [4], 15.9 nM.
For the sequence “GGACGUCUCAUUAACAUGAGGAUCACCCAUGUCAAAAGACAUGAGGAUAUGGAACCUAAUUGGUUCCAGAAGGCAUGGACGUCC”, the “apparent Kd” value came out at 802 nM under setting [3] and 62.6 nM under setting [4].
With “ACCAACAGGGUUGGUACCGGCGCGCAGGAUAUGCUUGCCUACAUGAGGAUCACCCAUGUCUAAAUGCAGAAGGGUGAGCUGAGC”, the “apparent Kd” value turned out to be 193 nM under setting [3] and 114 nM under setting [4].
“UUAACUCAUGUAGGAUAUGCAUGGCGAAGCUACGCAGAAGGACAUGAGGAUCACCCAUGUUCUAGCGUCUGAGAACAGAUGCAA”: the “apparent Kd” value was 49.2 nM under setting [1] and 400 nM under setting [2].
Regarding “GGGCCGUAGUAGAAGGGAUAUACGUUAGGUAUAUCAGGAUAUACAUGAGGAUCACCCAUGUUCUAACAGUGAUAGUCCUCCCUU”, the “apparent Kd” value reads like this: under setting [1], 15.5 nM; under setting [2], 33.1 nM.
Turning to “AUAUGAUAGAUAGGAUAUACAUUGGAUUUAAAAGUAGAAGGAUCAAGUGGGAAUUAUACAUGAGGAUCACCCAUGUUUUUGGAU”, the “apparent Kd” value was 59 nM under setting [3] and 46.7 nM under setting [4].
Turning to “CGUCCGUGGGUAGUGAUCGUACAUGAGGAUCACCCAUGUGGGAAGGAUAUGCAUGCACGUGGACAGCAGAAGGUCCCACAACAA”, the “apparent Kd” value under setting [1] stood at 154 nM and the “apparent Kd” value under setting [2] turned out to be 86 nM.
As for “AGUGUCAUCGAGAAGGCCUCGACAUGAGGAUCACCCAUGUUGUUAUAUGGGAGGAUAUCGAUGAUACAGCUACGUUUCGUAGCA”, the “apparent Kd” value by setting is: under setting [3], 51.6 nM; under setting [4], 14.7 nM.
Regarding “GCUCUGUUAGGAUAUUUCGGCAUAGGUAUAACUUAAGCGUGAGAGAAGGAACAUGAGGAUCACCCAUGUUAAUC”, the “apparent Kd” value under setting [1] came to 19.9 nM and the “apparent Kd” value under setting [2] was determined as 77.5 nM.
As to “CCGAUUAGCACAGGAUAUGGGAAUUCGUAGUUUCCAGAAGGGUGAGCCAAUACAUGAGGAUCACCCAUGUGCGGUAGGUCGGGA”, the “apparent Kd” value under setting [3] is 30.5 nM and the “apparent Kd” value under setting [4] is 80 nM.
On to “UUUGAUAGCACAGGAUAUUGUCAUUUGAGUUGUCAAGAAGGGUGUACAUGAGGAUCACCCAUGUAAUGGUUGCCUCGCUGACUU”, for which the “apparent Kd” value was 175 nM under setting [1] and 279 nM under setting [2].
In the case of “UUCAGCUCGUGAGGAUAUACAUGUGCUGGAAACAGCACUAUUAAGAUCACAUGAGGAUCACCCAUGUAGAAGGCACGAGCUGAG”, the “apparent Kd” value turned out to be 48 nM under setting [1] and 585 nM under setting [2].
With “ACUAGAUGAGGAUAUGCAUAUUUUCGUGUUCUUCUAGAUUAACAUGAGGAUCACCCAUGUAGAAGGCGUCAUUA”, the “apparent Kd” value under setting [1] is 16.5 nM and the “apparent Kd” value under setting [2] worked out at 20.3 nM.
Regarding “GGGUACAUCGGAGGAUAUCAUGUAAAUACAUGAGGAUCACCCAUGUCGAUGGAGACAUCGGAGAUUGAGAAGGCCGAUCUACCG”, the “apparent Kd” value under setting [3] stood at 213 nM and the “apparent Kd” value under setting [4] was found to be 9.94 nM.
“UUCUUUACACGAGGAUAUCAUACAUGAGGAUCACCCAUGUUACUUUGUCUGUUAUUAUGUAUUAUUGAGAAGGCGUUUUUCUUU”: the “apparent Kd” value by setting is: under setting [1], 20.7 nM; under setting [2], 17.9 nM.
On to “UAAAUUUUGUAAGGAUAUACACGAGAUUCAAGUGUAGAAGGUACUUACAUGAGGAUCACCCAUGUAUACAUGGAUAAUAGAUAU”, for which the “apparent Kd” value worked out at 436 nM under setting [3] and 141 nM under setting [4].
As for “UGGUUGGGAGGAUAUCCAAUAUAUGACAUGAGGAUCACCCAUGUUUCCACUCGUACCUCCGGAGAAGGCCCUUCCC”, the “apparent Kd” value was determined as 21.7 nM under setting [1] and 20.7 nM under setting [2].
Regarding “GUAUCUUACCAAGGAUAUUUAAGAUUAGUGUAGACAUGAGGAUCACCCAUGUGGCCUUAGUCACGGGAGAAGGUGGUUUGAUAC”, the “apparent Kd” value reads like this: under setting [3], 312 nM; under setting [4], 70.9 nM.
For the sequence “AGAUGGCGAGGAUAUACAUGAGGAUCACCCAUGUGAAGAUAAAUAGUGAGGAAGAAAAGUAGAAGGCGCUGUCA”, the “apparent Kd” value amounted to 77.5 nM under setting [1] and 447 nM under setting [2].
For the sequence “GCCAAGUCAGGAUAUACAUGAGGAUCACCCAUGUAGGACGCUAUUUUGAUCUUGGUAGGUAGAAGGGACAUGGG”, the “apparent Kd” value runs as follows: under setting [1], 24.2 nM; under setting [2], 21.2 nM.
As for “GCGGAACAUGAGGAUCACCCAUGUAUCCGAAAUAUGGACUCACAGGAUAUCCAGAGUUGCCAAUCGGAGAAGGGUGACUCCAGC”, the “apparent Kd” value is, setting by setting: under setting [3], 14.4 nM; under setting [4], 8.29 nM.
Turning to “UUUAUAAAUUAGAAGGCAUGAUGAAUUACAAUAGACAUGAGGAUCACCCAUGUGUGUUCAUGUCAUGAGGAUAUAGUCAUAUAU”, the “apparent Kd” value under setting [3] stood at 17.5 nM and the “apparent Kd” value under setting [4] came to 9.93 nM.
In the case of “UUGUUACAUGAGGAUCACCCAUGUGAGGAUAUGGUUCAGUACUGUCAUGUCGCGUACUCCAGAAGGCACAUGUU”, the “apparent Kd” value is, setting by setting: under setting [1], 89.7 nM; under setting [2], 209 nM.
Take “UCAUCAAAUUGAACAUGAGGAUCACCCAUGUAGGAUUAGCCACAGGAUAUCCGUGCUAGAAUGUGGGAGAAGGGUGGUCACUCC”: the “apparent Kd” value is, setting by setting: under setting [3], 334 nM; under setting [4], 64.5 nM.
For the sequence “AGAUCCUGAGUCAGGAUAUAGAGACGGUAGUCGGGCUAGAAGGGACAUGAGGAUCACCCAUGUGGGUUCUUGCC”, the “apparent Kd” value under setting [1] turned out to be 10.7 nM and the “apparent Kd” value under setting [2] was found to be 13.1 nM.
For the sequence “CUGCGCUAGGAGAAGGGCUAGAGUGUGAUAUAUUUGCCCGCGAGCACAUGAGGAUCACCCAUGUAGCAGGAUAUCCAAGCCGAU”, the “apparent Kd” value reads like this: under setting [1], 8.03 nM; under setting [2], 16.5 nM.
Regarding “UCAUACGUUGAGGAUAUGUCAGUUAGAAUAUUUACAGAAGGCGAUACAUGAGGAUCACCCAUGUUUAUGGGCAU”, the “apparent Kd” value under setting [1] came out at 188 nM and the “apparent Kd” value under setting [2] was found to be 207 nM.
Consider “ACAUGGAAUACAGGAUAUGUUAGUUUACAGUAGAUUGGUUAUUACUUAACUACAGAAGGGUAAUACAUGAGGAUCACCCAUGUA”, for which the “apparent Kd” value worked out at 18.4 nM under setting [3] and 11.8 nM under setting [4].
Consider “CUCAUGUGAGGAUAUAGUACUUCUUCUAUUAUUAUUGAGUACUAGAAGGCACAUGAGGAUCACCCAUGUAGUAC”, for which the “apparent Kd” value runs as follows: under setting [1], 16 nM; under setting [2], 16.3 nM.
Turning to “GCCCUUCGAGGAUAUACAUGAGGAUCACCCAUGUCCGGAGUUCCGAGGCGGCCCAUAUGUAGAAGGCGAACUUU”, the “apparent Kd” value is, setting by setting: under setting [1], 43.4 nM; under setting [2], 67 nM.
Regarding “AAGUAUAGAGGAUAUAGUAAGUACUACAUGAGGAUCACCCAUGUUCUUCAUUACGUAUUUCUAGAAGGCUGAUAAA”, the “apparent Kd” value reads like this: under setting [1], 376 nM; under setting [2], 581 nM.
With “GGGUCCGCUCGAGGAUAUAGCUGCAUGUAGUGUCCUGAGGCACAUGAGGAUCACCCAUGUGUAGGCUAGAAGGCGACGGACACU”, the “apparent Kd” value reads like this: under setting [1], 50 nM; under setting [2], 114 nM.
